SIRT5 inh = SIRT5 desuccinylase inhibitors, primary screen, biochemical, fluorescence imaging, single point, set 5 | NAD-dependent protein deacylase sirtuin-5, mitochondrial (Homo sapiens), Q9NXA8 | Purified SirT5, succinyl-peptide AMC, trypsin-coupled fluorescence | inhibition, % at 15 µM | 1.1% of 330,000 active | AID 652115, 2013; in the data active = inhibition above about 15%
PKA-R1A activ = activators of PKA-R1A holoenzyme, primary screen, biochemical, fluorescence polarization, Cy5-IP20, bovine R1A, mouse PKAc; activation, % at 11.4 µM; cAMP-dependent protein kinase type I-alpha regulatory subunit (Bos taurus) + …; PKA-R1A dissociation; scaled: DMSO 0%, 113 µM cGMP 100%; 0.083% of 340,000 active;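 active = percent activation above the mean of all tested compounds plus 3 SD, cut at about 19% in these data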;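 also: higher means more PKAc released from R1A so a rise in polarization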
S100A4 inh HTS = inhibitors of S100A4-myosin IIA peptide binding, primary screen, biochemical, fluorescence polarization, TAMRA-MyoIIA peptide. Protein S100-A4 (Homo sapiens), P26447. AID 652163, 2013. inhibition, % at 10.7 µM. 0.14% of 360,000 active;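 active = mean inhibition of at least 70% across replicates, with every replicate also reaching that level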
Target sequence (P26447 whole entry, looked up): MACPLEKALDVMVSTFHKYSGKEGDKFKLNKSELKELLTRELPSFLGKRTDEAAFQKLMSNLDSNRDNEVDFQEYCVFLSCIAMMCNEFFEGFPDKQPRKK
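System – human S100A4 monomer protein, biochemical binding assay · Buffer or medium – Calcium-containing HEPES buffer, pH 7.2 · Timing – 5 min between mix addition and reading · Also added – TAMRA-labelled myosin IIA heavy-chain peptide probe, 5 nM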
PKA-R2B activ = activators of PKA-R2B holoenzyme, primary screen, biochemical, fluorescence polarization, Cy5-IP20, human; activation, % at 11.4 µM; PKA-R2B holoenzyme dissociation; R2B truncated from residue 108, S112A mutant; 0% DMSO only, 100% 113 µM cGMP; 0.079% of 340,000 active; cAMP-dependent protein kinase catalytic subunit beta (Homo sapiens) + cAMP-dependent …; AID 504700, 2011;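 active = activation above a cutoff set at the mean over all compounds plus 3 SD, cut at about 18% in these data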;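 also: higher means more holoenzyme dissociation and a rise in polarization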
Target sequence (P31323 whole entry, looked up, other chains not shown, the tested form may be a part): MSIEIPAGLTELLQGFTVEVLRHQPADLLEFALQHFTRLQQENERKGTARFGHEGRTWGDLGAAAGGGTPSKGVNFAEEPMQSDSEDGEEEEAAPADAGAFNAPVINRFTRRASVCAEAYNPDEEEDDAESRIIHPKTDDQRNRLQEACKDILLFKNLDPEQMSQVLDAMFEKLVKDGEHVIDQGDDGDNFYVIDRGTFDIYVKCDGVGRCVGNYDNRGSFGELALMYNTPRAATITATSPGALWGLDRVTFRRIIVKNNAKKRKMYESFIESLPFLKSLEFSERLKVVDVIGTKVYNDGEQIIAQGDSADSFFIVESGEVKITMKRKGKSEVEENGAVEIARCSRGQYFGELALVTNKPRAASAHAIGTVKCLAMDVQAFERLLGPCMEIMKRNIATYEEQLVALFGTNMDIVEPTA
CRFBP-R2 block = antagonists of CRF-BP/CRF-R2 complex, primary screen, cell-based, HEK293, calcium dye fluorescence, uHTS; inhibition, % at 11.8 µM; CRF-induced calcium fluorescence; AID 588475, 2011; 0.59% of 350,000 active;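 active = inhibition of the ligand-induced calcium signal above about 50% at the single tested concentration, limit read from the data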
Active calls of the source: *; nt = no result shown. The list is not random: actives were taken first. Their share in the collection is about 1.5%.

SMILES	SIRT5 inh	PKA-R1A activ	S100A4 inh HTS	PKA-R2B activ	CRFBP-R2 block
Cc1noc(C)c1S(=O)(=O)Nc1ccc2c(c1)CC(=O)N([C@@H](C)CO)C[C@H](C)[C@H](CN(C)C(=O)Nc1ccc(F)cc1)O2	-4	nt	5	nt	nt
COCC(=O)Nc1ccc2c(c1)[C@H]1C[C@@H](CC(=O)NCc3ccccc3F)O[C@@H](CO)[C@H]1O2	-1	nt	-20	nt	nt
C[C@@H]1CN([C@H](C)CO)C(=O)Cc2cc(NS(C)(=O)=O)ccc2O[C@@H]1CN(C)Cc1ccc(Cl)c(Cl)c1	5	nt	3	nt	nt
Cc1nn(S(=O)(=O)c2cccs2)c(C)c1Sc1ccc([N+](=O)[O-])cc1	-2	9	-3	-5	58*
CC(C)CN(CC(C)C)C(=S)NC1CCCCC1	nt	-19	-1	1	55*
O=C(O)c1ccc(N/N=C/C=C/c2ccc([N+](=O)[O-])o2)cc1	15*	9	-39	-15	-49
CC/C(CC(=O)C(F)(F)F)=N\NC(=O)/C(C#N)=C/N(C)C	18*	18	1	-1	-11
CCN(c1ccccc1)S(=O)(=O)c1cc(NC(=O)CSc2n[nH]c(=O)[nH]c2=O)ccc1Cl	0	-8	-1	2	111*
Cc1c(C(=O)Nc2ccccc2)sc2ncn(CC(=O)N3CCCCC3)c(=O)c12	-4	2	25	3	-6
COC(=O)c1cn(C)c2ccc(S(=O)(=O)N(C)C3CCCCC3)cc2c1=O	-1	6	-1	-1	-40
CC(C)NC(=S)N1CCCN(c2ncccc2[N+](=O)[O-])CC1	17*	-7	3	2	-3
COc1cccc(-c2cn(CC[C@@H]3CC[C@H](NC(=O)CC4CC4)[C@@H](CO)O3)nn2)c1	30*	nt	10	nt	nt
CCCCNc1ccc2c(c1)OC[C@@H](C)NS2(=O)=O	-2	nt	2	nt	nt
C/C(=N\NC(=O)c1csc(C)c1C)c1ccc(Cl)s1	nt	11	nt	1	-19
COc1cc(OC)cc(C(=O)NCC(=O)OCC(=O)/C=C2/N(C)c3ccccc3C2(C)C)c1	27*	-2	-45	-11	19
O=C1CCCN1CCCNC(=S)Nc1ccccc1	-1	nt	4	nt	19
CN(c1ccccc1)S(=O)(=O)c1ccc2c(c1)oc(=O)n2C	-1	-13	-8	-6	59*
O=C(C[C@H]1C=C[C@@H](NC(=O)C2CC2)[C@@H](CO)O1)Nc1nccs1	-1	nt	-2	nt	nt
C[C@H]1CN([C@@H](C)CO)C(=O)c2c(c3ccccc3n2C)-c2ccccc2CO[C@@H]1CN(C)Cc1ccc2c(c1)OCO2	19*	nt	10	nt	nt
CCOC(=O)C1=CCN(S(=O)(=O)c2ccc(C)cc2)C1c1ccc(CC)cc1 (stereo not drawn)	16*	nt	14	nt	nt
C[C@H](CO)N1C[C@H](C)[C@@H](CN(C)C(=O)Nc2ccc(C(F)(F)F)cc2)Oc2ccc(NS(=O)(=O)c3ccc(F)cc3)cc2CC1=O	0	nt	-6	nt	nt
COc1ccccc1NC(=O)C/C(N)=N/OCC(=O)Nc1cccc(Cl)c1	0	-12	-2	-2	-2
COc1ccc(NC(=O)C2(C)Cc3c(-c4cccc(C(N)=O)c4)ccnc3O2)cc1OC (stereo not drawn)	1	nt	-9	nt	nt
C[C@@H]1CCCCO[C@H](CN(C)S(=O)(=O)c2ccccc2)[C@H](C)CN([C@H](C)CO)C(=O)c2cc(NS(=O)(=O)c3ccc(Cl)cc3)ccc2O1	6	nt	2	nt	nt
O=C(O)c1cccc(Cn2c(Cl)c(/C=N/NC(=O)c3cc4ccccc4cc3O)sc2=O)c1	24*	-9	-1	8	1
SMILES	SIRT5 inh	PKA-R1A activ	S100A4 inh HTS	PKA-R2B activ	CRFBP-R2 block
COc1ccc2c(c1)-c1nc(/N=C/c3ccc(O)cc3)sc1CC2	nt	-4	nt	-5	91*
Cc1ccc(S(=O)(=O)Nc2ccc3c(c2)C(=O)N([C@@H](C)CO)C[C@H](C)[C@@H](CN(C)C(=O)Nc2ccc(C(F)(F)F)cc2)OCCCC[C@H](C)O3)cc1	17*	nt	0	nt	nt
CCC/C(O)=C1\C(=O)CCCC1=NCCc1c(C)[nH]c2ccccc12	25*	-11	8	0	-1
O=C(Cc1ccc(Cl)cc1Cl)Nc1cccc(S(=O)(=O)Nc2ccccc2F)c1	30*	-6	8	-9	-23
COc1cccc(CN2CC(C(=O)NCc3ccc(Cl)s3)CCC2=O)c1 (stereo not drawn)	-4	-1	1	4	63*
O=C(c1ccc(F)cc1)N1CC(=O)N2[C@@H](CO)[C@H](c3ccc(C#CCC4CCCC4)cc3)[C@@H]2C1	16*	nt	nt	nt	nt
O=C1CCCC(O)=C1N=Nc1ccc(C(=O)O)cc1	33*	-9	50	3	6
O=C(Cc1ccncc1)NCC[C@H]1CC[C@@H](NC(=O)C2CC2)[C@@H](CO)O1	2	nt	-1	nt	nt
Cc1ccc(S(=O)(=O)N2[C@@H](c3ccc(C(C)(C)C)cc3)C(C(=O)O)=CC[C@H]2c2ccc(C(C)C)cc2)cc1	28*	-15	1	-1	18
COc1cc(C2NC(=S)NC3=C2CCc2ccccc23)cc(OC)c1OC (stereo not drawn)	-1	3	0	10	4
C[C@@H]1CN([C@H](C)CO)S(=O)(=O)c2ccc(-c3cncnc3)cc2O[C@@H]1CN(C)C(=O)Cc1cccnc1	7	nt	0	nt	nt
O=C(NCC[C@@H]1CC[C@H](NC(=O)C2CC2)[C@H](CO)O1)c1cc(Cl)cc(Cl)c1	38*	nt	9	nt	nt
COc1c(Cl)cc(Cl)cc1CNc1ccc(S(N)(=O)=O)cc1	-1	-2	-1	5	58*
O=S(=O)(Nc1nc2ccccc2s1)c1cc(F)ccc1F	0	-6	1	4	24
C[C@H]1CN([C@@H](C)CO)C(=O)c2cc(NC(=O)CCC(F)(F)F)ccc2O[C@@H]1CN(C)C(=O)Nc1cccc2ccccc12	5	nt	4	nt	nt
C[C@H]1CN([C@@H](C)CO)C(=O)c2cccc(NC(=O)Nc3cccc4ccccc34)c2O[C@@H]1CN(C)S(=O)(=O)c1ccc(F)cc1	1	nt	3	nt	nt
COc1ccccc1/C=C1\SC(=S)N(CCC(=O)Nc2ccc(C(=O)O)c(O)c2)C1=O	46*	7	2	-2	-13
COc1ccc(-c2c(C(F)(F)F)[nH]n3c(=O)cc(-c4ccccc4)nc23)cc1	0	-20	1	-11	70*
Cc1[nH]n2c(=O)cc(-c3ccc([N+](=O)[O-])cc3)nc2c1-c1ccccc1	nt	-10	nt	-12	48
COc1ccc(CCNC(=S)NCCc2ccc(OC)c(OC)c2)cc1OC	0	13	-3	-3	-12
COC(=O)CN1C(=O)NC2(CCCc3ccccc32)C1=O (stereo not drawn)	-4	10	0	4	-1
